Assay results taken from ChEMBL document CHEMBL4831505, “Plant-Derived Cyclotides Modulate κ-Opioid Receptor Signaling” (J Nat Prod, 2021).

Key:
[1] = target: T1, Kappa-type opioid receptor (Mus musculus, UniProt P33534); assay: Positive allosteric modulator activity in mouse kappa opioid receptor stably expressed in HEK293 cell membrane assessed as binding affinity of dyn A1-13 to orthosteric binding site incubated with dyn A1-13 alone for 90 mins by radioligand competition binding assay; format: cell membranes
[2] = target: Kappa-type opioid receptor (Mus musculus) (UniProt P33534); assay: Positive allosteric modulator activity in mouse kappa opioid receptor stably expressed in HEK293 cell membrane assessed as inhibition of forskolin induced cAMP production by measuring dyn A1-13 Emax incubated with dyn A1-13 alone measured after 30 mins by HTRF assay relative to control; format: functional, cell membranes; conditions: filed as positive allosteric modulator, dose 0.03 µM, time 60.0 min
Procedure, shortened: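 Stably transfected mouse KOR HEK293 cells were pretreated with modulator (0.03–10 μM) for 30 min at 37 °C. Dyn A1-13 or U50,488 plus forskolin (10 μM final) with IBMX were then added for a further 30 min at 37 °C. HTRF cAMP read at 665/620 nm. Normalised to the highest orthosteric agonist concentration; unconstrained three-parameter fit, slope 1; n = 4 (7 at 10 μM).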

[3] = target: T1, Kappa-type opioid receptor; assay: Positive allosteric modulator activity in mouse kappa opioid receptor stably expressed in HEK293 cell membrane assessed as inhibition of forskolin induced cAMP production by measuring dyn A1-13 EC50 incubated with dyn A1-13 alone measured after 30 mins by HTRF assay; format: functional, cell membranes
Procedure, shortened: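 HEK293 stably expressing mouse KOR (2000 cells/well), pretreated 30 min at 37 °C with T20K (0.03–10 μM) or none, then dyn A1–13 with 10 μM forskolin and 0.5 mM IBMX for 30 min at 37 °C. cAMP by HTRF (665/620 nm) after 1 h at room temperature. Triplicates; normalized to top dyn A1–13 concentration; three-parameter fit, slope 1.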

[4] = target: T1, Kappa-type opioid receptor; assay: Agonist activity at mouse kappa opioid receptor […] assessed as beta-arrestin 2 recruitment using furimazine as a substrate preincubated for 5 mins followed by ligand addition measured for 35 mins by BRET assay; format: functional, HEK293, Cell membrane

CC[C@H](C)[C@H](NC(=O)[C@H](CCCNC(=N)N)NC(=O)[C@H](CCCNC(=N)N)NC(=O)[C@H](CC(C)C)NC(=O)[C@H](Cc1ccccc1)NC(=O)CNC(=O)CNC(=O)[C@@H](N)Cc1ccc(O)cc1)C(=O)N[C@@H](CCCNC(=N)N)C(=O)N1CCC[C@H]1C(=O)N[C@@H](CCCCN)C(=O)N[C@@H](CC(C)C)C(=O)N[C@@H](CCCCN)C(=O)O [ANALOG OF DYNORPHIN A]
Ki [1]: 0.3 nM
Emax [2]: 100%
EC50 [3]: 6.7 nM
EC50 [4]: 159 nM
